EBI2 block = blocks human EBI2 receptor beta-arrestin signaling; EBI2 beta-arrestin recruitment, luminescence, 7a,25-OHC stimulated; hit rate 0.81% among 360,000; inhibition, % at 5 µM; in the data active = inhibition above about 38%;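 note: enzyme fragment complementation signal reports receptor beta-arrestin coupling in cells; 0% = agonist plus DMSO wells and 100% = wells without agonist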
APJ antagonist = APJ receptor antagonism; CHO-K1 APJ beta-arrestin complementation, luminescence; hit rate 0.32% among 330,000; P35414; inhibition, % at 20 µM;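 active = inhibition above about 40% at 20 µM, limit read from the data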;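 note: cells challenged with 10 nM apelin-13 agonist together with compound; plate controls were apelin-13 plus DMSO wells for no effect and DMSO wells lacking apelin-13 for full effect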
Target sequence (P35414 whole entry, looked up): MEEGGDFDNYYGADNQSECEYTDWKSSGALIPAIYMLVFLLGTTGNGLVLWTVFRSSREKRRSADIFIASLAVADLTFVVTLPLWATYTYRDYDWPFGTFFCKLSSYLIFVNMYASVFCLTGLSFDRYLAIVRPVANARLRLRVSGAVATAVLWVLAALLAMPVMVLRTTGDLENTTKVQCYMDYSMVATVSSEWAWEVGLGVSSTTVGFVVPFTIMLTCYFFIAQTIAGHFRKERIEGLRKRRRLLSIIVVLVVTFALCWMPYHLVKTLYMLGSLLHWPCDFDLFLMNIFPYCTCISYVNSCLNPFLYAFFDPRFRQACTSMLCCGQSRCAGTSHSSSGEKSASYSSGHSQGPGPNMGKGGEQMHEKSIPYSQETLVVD
APJ agonist = APJ receptor agonism; AID 2520; activation, % at 20 µM; hit rate 0.11% among 330,000; CHO-K1 APJ PathHunter beta-arrestin, luminescence; 0% DMSO wells, 100% apelin;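 active = activation more than six SD over the plate average, tested at 20 µM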;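 note: 0% = DMSO alone and 100% = apelin-13 at 10 nM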
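Test system: CHO-K1 APJ beta-arrestin complementation cell line. Amount: cell density 1000 per well. Controls: DMSO negative, 10 nM Apelin-13 positive. Signal: luminescent beta-gal fragment complementation, chemiluminescent substrate. Read-out basis: agonist-driven arrestin binding to APJ. Timing: compound stimulation 90 min at 25 °C, detection 60 min.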
CXCR6 inh = CXCR6 (human) receptor inhibition; CHO-K1 PathHunter CXCR6 beta-arrestin, luminescence; inhibition, % at 20 µM; hit rate 0.36% among 360,000; AID 602244; in the data active = inhibition above about 34%, passing the limit was not always enough;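 note: antagonist mode with CXCL16 agonist at 10 nM final; 0% = 10 nM CXCL16 with DMSO and 100% = unstimulated wells without agonist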
CCR6 antagonist = antagonists of human CCR6 receptor; P51684; CHO-K1 CCR6 PathHunter beta-arrestin, luminescence, CCL20-stimulated; inhibition, % at 20 µM; hit rate 0.49% among 340,000; AID 493098;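 active = compounds whose inhibition of the agonist-driven luminescence signal at 20 µM reaches about 50%, limit read from the data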;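 note: cells stimulated with CCL20 at 14 nM final; plate controls were DMSO with CCL20 for no effect and DMSO without agonist for full effect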
APJ antag confirm = APJ receptor antagonism confirmation; shares compounds with APJ antagonist; APJ beta-arrestin recruitment, luminescence, antagonist mode; inhibition, % at 20 µM; hit rate 66% among 950; in the data active = inhibition above about 50%
Numbers without * were called inactive; . = no result given. A selection: hits, their analogues and other compounds. The true share with any hit is near 1.5%.

SMILES	EBI2 block	APJ antagonist	APJ agonist	CXCR6 inh	CCR6 antagonist	APJ antag confirm
Cc1ccc(S(=O)(=O)N2CCC(=O)N([C@H](COCc3cccc(C)c3)C(C)C)CC2)cc1	7	.	.	8	.	.
Cc1ccc(NNC(=O)c2cc(C(C)(C)C)nn2Cc2ccccc2)cc1	16	41*	-11	19	35	103*
CCC(=O)Nc1c(C#N)c2nc3ccccc3nc2n1C1CCCCC1	2	10	-4	2	10	.
O=C1c2ccccc2-c2nnc(-c3ccccc3)cc21	70*	53*	-13	29	56*	143*
NS(=O)(=O)c1ccc(N=Nc2ccc(O)c3ncccc23)cc1	4	49*	-10	48*	64*	87*
COc1cc(NS(=O)(=O)c2ccc(NC(=S)NC(=O)C3CCCC3)cc2)nc(OC)n1	-3	50*	-2	5	-3	87*
COc1cc(OC)cc(-c2c(C#Cc3ccsc3)c3cc(-c4ccc5c(c4)OCO5)ccc3n2C)c1	-5	-2	0	-6	11	.
CCC(=O)Nc1ccc2c(c1)ncn2-c1ccc(C)cc1	4	-5	0	1	2	.
COC(=O)c1cn(C(=O)c2cc(Cl)ccc2Cl)c2ccccc12	0	12	0	4	20	.
O=C(COc1cc2oc(=O)c3c(c2cc1Cl)CCC3)NCC(O)c1ccccc1 (stereo unspecified)	-2	0	-1	4	14	.
CN(C)CC(C)(C)CNC(=O)c1cc(=O)c2ccccc2o1	3	-9	-4	4	-18	.
COc1ccc(Cl)cc1NC(=O)CSc1nnc(C2CC2)n1N	3	-2	3	1	7	.
Cc1cc(NC(=O)c2c(F)cccc2Cl)n(-c2nc3ccccc3[nH]2)n1	14	55*	-1	-14	61*	27
COc1cc(/C=C2\C(=O)ON=C2c2ccccc2)cc(Br)c1O	-22	43*	-7	28	58*	95*
O=C1c2ccccc2C(=O)N1CCc1ccccn1	-4	7	-4	4	3	.
CSC(=NCc1ccco1)NC#N	-14	44*	2	4	5	-1
CCOC(=O)C1=C(C)N=c2s/c(=C/c3cccc([N+](=O)[O-])c3O)c(=O)n2C1c1ccc(OC)cc1OC (stereo unspecified)	-5	57*	-7	41*	64*	98*
CCC(CO)NC(=O)c1ccc(-c2nn(C)c(=O)c3ccccc23)cc1 (stereo unspecified)	-3	50*	1	3	-6	16
COc1ccc(S(=O)(=O)N2CCN(C(=O)CCOc3ccccc3)CC2)cc1OC	5	4	-4	-4	7	.
O=C(CN1CCN(c2nc(-c3ccccc3)cs2)CC1)NNC(=O)c1ccc(Br)cc1	6	-20	-3	-10	11	.
CCOc1cc(/C=C2\C(=O)ON=C2c2ccccc2)cc(Br)c1O	-15	46*	-7	29	42	74*
COc1cccc(N2CC(C)Cn3c2nc2c3c(=O)[nH]c(=O)n2C)c1 (stereo unspecified)	17	46*	-6	44*	41	79*
CCCC(=O)Nc1ccc2c(c1)C(=O)N(C)C[C@@H](OC)[C@H](C)CN(Cc1ccc(-c3ccccn3)cc1)[C@@H](C)CO2	-3	.	.	.	.	.
COCC(=O)N1CCC(Oc2cccc(C(=O)NCc3ccccn3)c2)CC1	-6	43*	-3	-4	0	-5
COc1ccc(CC(=O)N2CCN(c3ccccn3)CC2)cc1	1	-11	-2	10	1	.
SMILES	EBI2 block	APJ antagonist	APJ agonist	CXCR6 inh	CCR6 antagonist	APJ antag confirm
CC1CCCN(S(=O)(=O)c2ccc(NC(=O)CNC3CCCC3)cc2)C1 (stereo unspecified)	-8	9	-3	-1	15	.
O=C(CSc1ncnc2c1cnn2-c1ccccc1)Nc1ccccc1	-1	54*	2	0	11	27
COc1ccc(/C=N/N2C(=O)CSC2=S)cc1	-9	-10	9	-8	9	.
COc1cc(CN(C)C)cc(C=O)c1O	9	-31	12	1	-11	.
O=C(Nc1ccccc1)N1CCCC(c2nc(-c3ccc(F)cc3)no2)C1 (stereo unspecified)	6	-2	2	-10	-6	.
O=C(NC(O)C(=O)c1cccs1)c1cccnc1 (stereo unspecified)	10	50*	-7	7	25	31
CCn1c(CO)nc2c1c(=O)[nH]c(=O)n2Cc1ccccc1	15	53*	-7	46*	64*	84*
O=C(NNc1c2ccccc2nc2ccccc12)c1ccc(O)cc1	19	41*	-7	36	57*	69*
COCCNc1nc(NCc2ccc(C(C)C)cc2)c2sccc2n1	-33	.	.	-2	.	.
COC(=O)c1sc(N)c(C(=O)OC)c1COC(=O)c1c(C)noc1C	25	46*	-8	58*	70*	96*
O=S1(=O)CC(N2CCN(CCO)CC2)CN1Cc1cn(Cc2cccc(C(F)(F)F)c2)nn1 (stereo unspecified)	-3	.	.	-8	.	.
CC(C)COC(=O)N(C)C[C@@H]1OCc2cnnn2CCCC(=O)N([C@H](C)CO)C[C@@H]1C	-7	.	.	4	.	.
CS(=O)(=O)c1ccc(C(=O)OCC(=O)N2CCOCC2)cc1[N+](=O)[O-]	-1	.	.	-11	.	.
O=C(NC(O)C(=O)c1ccccc1)c1cccs1 (stereo unspecified)	-2	48*	-11	21	41	25
CN1C(=O)/C(=C2/C=Cc3ccccc3N2CCCS(=O)(=O)O)SC1=S	0	47*	-9	38	58*	96*
CCCCCNC(=O)C(c1ccc(C(F)(F)F)cc1)n1c(=O)c(-c2ccco2)nc2ccccc21 (stereo unspecified)	9	.	.	.	.	.
COc1ccc(CCNC(=O)c2n[nH]c(=O)c3ccccc23)cc1	1	41*	-2	-4	11	39
O=C(NCC1CCCO1)c1ccc(NC(=O)c2cccc([N+](=O)[O-])c2)cc1 (stereo unspecified)	-8	0	-3	8	-5	.
COc1cccc(CN2CCC2(C)C(=O)NCc2cccc(C(F)(F)F)c2)c1OC (stereo unspecified)	5	.	.	-1	.	.
COc1ccc(-c2csc(NC(=S)NC(=O)/C=C/c3ccc(C(C)C)cc3)n2)cc1OC	-3	41*	-12	22	17	44
CSc1ncccc1C(=O)OCC(=O)c1ccc(S(=O)(=O)N2CCCCC2)cc1	21	46*	-17	37	34	30
Cc1ccc(-n2nc(C)c(NC(=O)CCl)c2C)cc1	5	1	-4	5	1	.
COc1cccc2sc(Nc3nc(-c4ccccn4)cs3)nc12	86*	52*	-7	37	.	23

Assay outcomes deposited in PubChem by Sanford-Burnham Center for Chemical Genomics.
